Test results from ChEMBL document CHEMBL1800057, “Discovery of dual inducible/neuronal nitric oxide synthase (iNOS/nNOS) inhibitor development candidate 4-((2-cyclobutyl-1H-imidazo[4,5-b]pyrazin-1-yl)methyl)-7,8-difluoroquinolin-2(1H)-one (KD7332) part 2: identification of a novel, potent, and selective series of benzimidazole-quinolinone …” (J Med Chem, 2010).

Key:
[1] = Plasma clearance in mouse at 3 mg/kg, iv and 10 mg/kg, po; format: ADME, organism-based
[2] = Volume of distribution at steady state in mouse at 3 mg/kg, iv and 10 mg/kg, po; format: ADME, organism-based; conditions: in vivo, read-out: Vdss
[3] = Cmax in mouse at 3 mg/kg, iv and 10 mg/kg, po; format: ADME, organism-based; conditions: in vivo
[4] = AUC in mouse at 3 mg/kg, iv and 10 mg/kg, po; format: ADME, organism-based; conditions: plasma
[5] = Half life in mouse at 10 mg/kg, po; format: ADME, organism-based; design: dose 10 mg/kg, route oral; conditions: in vivo
[6] = Oral bioavailability in mouse at 10 mg/kg; format: ADME, organism-based; conditions: in vivo
[7] = target: Nitric oxide synthase, inducible (Homo sapiens, UniProt P35228); test: Inhibition of human iNOS expressed in HEK293 cells assessed as inhibition of nitric oxide production after 18 hrs using 2,3-diaminonaphthalene by fluorescence assay; format: cell-based
Sequence of Nitric oxide synthase, inducible (Homo sapiens, UniProt P35228) (P35228 whole entry): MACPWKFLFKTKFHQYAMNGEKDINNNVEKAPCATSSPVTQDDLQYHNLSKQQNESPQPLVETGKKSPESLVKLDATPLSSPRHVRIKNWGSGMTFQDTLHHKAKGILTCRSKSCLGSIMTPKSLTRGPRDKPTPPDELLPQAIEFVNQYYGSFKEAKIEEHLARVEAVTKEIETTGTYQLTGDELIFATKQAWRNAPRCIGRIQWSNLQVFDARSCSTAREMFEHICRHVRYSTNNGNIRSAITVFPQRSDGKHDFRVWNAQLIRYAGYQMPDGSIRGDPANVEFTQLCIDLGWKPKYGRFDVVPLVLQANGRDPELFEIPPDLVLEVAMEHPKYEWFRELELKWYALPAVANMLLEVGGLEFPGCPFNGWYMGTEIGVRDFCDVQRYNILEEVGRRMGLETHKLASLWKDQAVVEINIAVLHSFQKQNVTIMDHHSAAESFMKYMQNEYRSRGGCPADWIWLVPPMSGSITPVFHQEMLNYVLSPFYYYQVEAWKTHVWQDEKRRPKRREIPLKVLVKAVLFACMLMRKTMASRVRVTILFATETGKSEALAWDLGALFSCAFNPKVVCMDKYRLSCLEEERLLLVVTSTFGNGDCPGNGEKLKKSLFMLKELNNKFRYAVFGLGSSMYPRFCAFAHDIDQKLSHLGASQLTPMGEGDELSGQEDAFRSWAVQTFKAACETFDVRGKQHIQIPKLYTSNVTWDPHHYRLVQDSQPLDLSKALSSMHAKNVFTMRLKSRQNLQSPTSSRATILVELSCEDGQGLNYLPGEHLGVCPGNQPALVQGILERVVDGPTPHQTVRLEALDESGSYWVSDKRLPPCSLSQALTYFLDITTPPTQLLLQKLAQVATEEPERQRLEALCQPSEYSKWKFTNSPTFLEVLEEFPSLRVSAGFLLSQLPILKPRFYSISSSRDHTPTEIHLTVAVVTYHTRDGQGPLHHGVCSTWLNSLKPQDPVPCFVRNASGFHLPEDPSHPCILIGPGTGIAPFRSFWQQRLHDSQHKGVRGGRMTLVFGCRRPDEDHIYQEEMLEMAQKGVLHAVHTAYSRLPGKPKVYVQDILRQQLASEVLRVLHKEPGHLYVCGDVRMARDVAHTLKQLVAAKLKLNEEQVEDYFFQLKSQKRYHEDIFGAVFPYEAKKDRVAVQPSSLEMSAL
Procedure, shortened: (§1)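 HEK293 cells grown to ~70% confluence in DMEM/10% FBS with pen/strep, transiently transfected with 10 μg human or murine iNOS plasmid plus Fugene 6 for 4 h at 37 °C, 10% CO2. Cells replated at 5e5 cells/mL and dosed with compound at once; 1400W (100 μM final) as positive control. After 18 h, DAN (10 μg/mL final) in HCl (0.1 N final) added for 20 min at room temperature. Fluorescence read after NaOH (0.12 N final).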

[8] = target: T1, Nitric oxide synthase 1 (Homo sapiens, UniProt P29475); test: Inhibition of human nNOS expressed in HEK293 cells assessed as inhibition ionomycin induced nitric oxide production incubated for 24 hrs measured after 18 hrs of ionomycin challenge using 2,3-diaminonaphthalene by fluorescence assay; format: cell-based
T1 sequence (P29475 whole entry): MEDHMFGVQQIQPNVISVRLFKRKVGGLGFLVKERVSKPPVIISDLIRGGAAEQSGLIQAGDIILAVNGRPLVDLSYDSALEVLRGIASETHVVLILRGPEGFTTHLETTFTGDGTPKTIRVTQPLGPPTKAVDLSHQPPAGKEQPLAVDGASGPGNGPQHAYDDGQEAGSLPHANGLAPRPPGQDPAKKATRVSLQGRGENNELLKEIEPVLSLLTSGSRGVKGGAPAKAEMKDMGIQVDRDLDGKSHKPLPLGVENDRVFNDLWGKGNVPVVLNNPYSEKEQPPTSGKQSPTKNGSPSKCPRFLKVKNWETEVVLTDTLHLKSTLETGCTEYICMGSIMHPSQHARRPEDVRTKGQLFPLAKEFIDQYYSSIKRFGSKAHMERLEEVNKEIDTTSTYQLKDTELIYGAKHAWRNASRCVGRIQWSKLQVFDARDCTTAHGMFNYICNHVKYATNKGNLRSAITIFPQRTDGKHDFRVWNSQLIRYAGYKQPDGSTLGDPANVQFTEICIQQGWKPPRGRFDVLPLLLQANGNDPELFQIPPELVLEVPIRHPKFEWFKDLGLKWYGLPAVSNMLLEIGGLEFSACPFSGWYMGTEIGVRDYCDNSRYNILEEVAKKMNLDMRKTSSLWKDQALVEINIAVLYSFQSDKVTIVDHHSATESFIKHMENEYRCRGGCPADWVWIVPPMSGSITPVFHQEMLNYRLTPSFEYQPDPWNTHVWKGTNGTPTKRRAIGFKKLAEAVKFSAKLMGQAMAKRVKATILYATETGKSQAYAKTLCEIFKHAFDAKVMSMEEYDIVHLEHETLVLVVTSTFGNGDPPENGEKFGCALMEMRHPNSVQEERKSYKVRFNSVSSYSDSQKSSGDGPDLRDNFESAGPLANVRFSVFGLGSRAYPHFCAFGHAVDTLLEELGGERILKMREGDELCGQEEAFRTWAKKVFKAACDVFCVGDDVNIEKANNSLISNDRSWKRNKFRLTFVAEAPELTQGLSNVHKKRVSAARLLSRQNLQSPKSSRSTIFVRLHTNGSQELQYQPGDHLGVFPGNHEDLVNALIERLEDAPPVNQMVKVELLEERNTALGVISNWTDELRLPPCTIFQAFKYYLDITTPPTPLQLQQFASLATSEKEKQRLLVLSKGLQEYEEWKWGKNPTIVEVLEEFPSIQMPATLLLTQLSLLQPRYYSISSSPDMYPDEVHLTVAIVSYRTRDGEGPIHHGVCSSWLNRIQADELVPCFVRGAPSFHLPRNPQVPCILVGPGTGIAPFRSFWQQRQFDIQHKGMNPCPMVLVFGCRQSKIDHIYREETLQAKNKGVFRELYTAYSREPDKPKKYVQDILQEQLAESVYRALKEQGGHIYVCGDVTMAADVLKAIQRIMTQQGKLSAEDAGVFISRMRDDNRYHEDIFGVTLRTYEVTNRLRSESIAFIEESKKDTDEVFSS
Procedure, shortened: (§2)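 HEK293 cells transfected for 4 h at 37 °C with human nNOS (10 μg) or human eNOS (15 μg) plasmid (Fugene 6, 3:1). Cells replated at 5e5 cells/mL and dosed with compound at once; SEITU (100 μM final) as positive control. After 24 h, cells activated with A23187 (83 nM final) for eNOS or ionomycin (30 μM final) for nNOS. NO read 18 h later as nitrite-DAN fluorescence.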

[9] = target: T2, Nitric oxide synthase 3 (Homo sapiens, UniProt P29474); test: Inhibition of human eNOS expressed in HEK293 cells assessed as inhibition A23187 induced nitric oxide production incubated for 24 hrs measured after 18 hrs of […] challenge using 2,3-diaminonaphthalene by fluorescence assay; format: cell-based; procedure, shortened: as §2
T2 sequence (P29474 whole entry): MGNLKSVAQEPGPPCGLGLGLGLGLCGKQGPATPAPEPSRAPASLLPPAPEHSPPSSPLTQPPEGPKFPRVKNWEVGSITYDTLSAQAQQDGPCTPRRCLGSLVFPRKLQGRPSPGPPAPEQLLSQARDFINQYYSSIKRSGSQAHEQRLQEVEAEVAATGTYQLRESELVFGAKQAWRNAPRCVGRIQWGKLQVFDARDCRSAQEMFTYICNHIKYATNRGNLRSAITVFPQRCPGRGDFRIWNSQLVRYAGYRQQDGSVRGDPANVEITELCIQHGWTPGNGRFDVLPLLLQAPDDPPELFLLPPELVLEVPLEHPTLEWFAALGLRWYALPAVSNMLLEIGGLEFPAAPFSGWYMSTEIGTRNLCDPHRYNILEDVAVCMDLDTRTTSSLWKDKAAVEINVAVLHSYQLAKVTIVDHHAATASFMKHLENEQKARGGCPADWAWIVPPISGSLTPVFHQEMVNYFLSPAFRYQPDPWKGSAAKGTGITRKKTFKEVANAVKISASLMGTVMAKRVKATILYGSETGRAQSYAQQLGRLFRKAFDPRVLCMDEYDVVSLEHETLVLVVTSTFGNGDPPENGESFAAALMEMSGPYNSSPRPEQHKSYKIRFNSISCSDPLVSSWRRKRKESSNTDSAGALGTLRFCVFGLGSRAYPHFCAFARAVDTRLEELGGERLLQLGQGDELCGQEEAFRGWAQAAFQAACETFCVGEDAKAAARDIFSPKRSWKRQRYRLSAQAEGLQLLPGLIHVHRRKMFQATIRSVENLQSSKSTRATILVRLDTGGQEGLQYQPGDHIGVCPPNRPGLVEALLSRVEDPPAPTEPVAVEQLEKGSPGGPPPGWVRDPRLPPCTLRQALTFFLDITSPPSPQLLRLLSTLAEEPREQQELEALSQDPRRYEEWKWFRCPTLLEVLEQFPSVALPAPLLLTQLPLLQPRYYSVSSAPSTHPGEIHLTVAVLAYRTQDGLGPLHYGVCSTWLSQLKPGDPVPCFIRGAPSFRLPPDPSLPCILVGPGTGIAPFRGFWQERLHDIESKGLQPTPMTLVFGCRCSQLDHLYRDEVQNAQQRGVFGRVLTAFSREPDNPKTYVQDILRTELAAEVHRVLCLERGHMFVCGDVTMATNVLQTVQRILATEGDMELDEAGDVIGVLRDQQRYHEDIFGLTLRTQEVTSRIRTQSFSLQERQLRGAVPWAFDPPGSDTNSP

[10] = system: Liver; test: Half life in mouse liver microsomes assessed as formation of oxidation product and glucuronide conjugate; format: ADME, Microsome
Procedure, shortened: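 Mouse liver microsomes run under combined phase I oxidation and phase II glucuronide conjugation; half-life reported in minutes.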

[11] = species on record: Homo sapiens; test: Ratio of IC50 for human eNOS to EC50 for human iNOS
[12] = species on record: Homo sapiens; test: Ratio of IC50 for human nNOS to EC50 for human iNOS
[13] = target: T3, Nitric oxide synthase, inducible (Mus musculus, UniProt P29477); test: Inhibition of mouse iNOS expressed in HEK293 cells assessed as inhibition of nitric oxide production after 18 hrs using 2,3-diaminonaphthalene by fluorescence assay; format: cell-based; procedure, shortened: as §1
T3 sequence (P29477 whole entry): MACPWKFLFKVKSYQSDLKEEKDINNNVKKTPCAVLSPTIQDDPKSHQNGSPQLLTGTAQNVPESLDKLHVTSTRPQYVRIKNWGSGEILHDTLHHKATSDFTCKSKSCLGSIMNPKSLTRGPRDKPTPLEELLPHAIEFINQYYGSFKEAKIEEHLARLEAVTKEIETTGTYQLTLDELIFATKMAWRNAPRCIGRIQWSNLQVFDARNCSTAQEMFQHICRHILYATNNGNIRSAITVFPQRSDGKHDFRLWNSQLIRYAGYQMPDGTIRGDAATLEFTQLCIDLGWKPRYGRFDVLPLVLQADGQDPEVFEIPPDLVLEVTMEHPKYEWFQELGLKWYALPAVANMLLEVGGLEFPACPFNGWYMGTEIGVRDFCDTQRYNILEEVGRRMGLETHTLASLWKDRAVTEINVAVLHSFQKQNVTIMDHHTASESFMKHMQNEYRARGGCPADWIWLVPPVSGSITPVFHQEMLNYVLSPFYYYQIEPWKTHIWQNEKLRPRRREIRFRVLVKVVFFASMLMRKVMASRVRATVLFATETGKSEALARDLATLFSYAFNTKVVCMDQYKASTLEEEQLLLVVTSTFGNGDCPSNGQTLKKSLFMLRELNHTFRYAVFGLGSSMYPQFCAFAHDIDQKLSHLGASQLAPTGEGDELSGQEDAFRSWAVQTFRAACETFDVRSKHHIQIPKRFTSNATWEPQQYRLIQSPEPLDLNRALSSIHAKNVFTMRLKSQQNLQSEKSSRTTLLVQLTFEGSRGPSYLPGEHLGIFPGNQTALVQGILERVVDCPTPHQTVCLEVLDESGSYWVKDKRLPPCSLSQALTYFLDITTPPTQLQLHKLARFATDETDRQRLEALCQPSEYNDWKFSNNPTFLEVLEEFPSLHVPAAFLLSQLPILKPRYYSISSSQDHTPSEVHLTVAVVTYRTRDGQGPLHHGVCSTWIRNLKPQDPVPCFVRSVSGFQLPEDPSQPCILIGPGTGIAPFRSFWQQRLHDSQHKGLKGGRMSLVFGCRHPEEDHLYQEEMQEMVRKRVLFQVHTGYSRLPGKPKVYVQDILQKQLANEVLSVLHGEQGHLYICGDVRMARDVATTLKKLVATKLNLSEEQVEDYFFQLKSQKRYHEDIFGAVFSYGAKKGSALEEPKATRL

[14] = system: Mus musculus; test: Inhibition of LPS-induced iNOS activation in BALB/c mouse assessed as plasma nitrate levels at 30 mg/kg administered via oral gavage before LPS challenge measured after 6 to 8 hrs using 2,3-diaminonaphthalene by fluorescence assay relative to control; format: functional
Procedure, shortened: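 Male BALB/c mice dosed by oral gavage (90% PEG/5% Tween 80/5% PVP + 0.5% w/v CMC) immediately before LPS (10 mg/kg ip in 0.9% NaCl). Mice killed at 6 h. EDTA plasma analysed for nitrate and drug levels; nitrite measured by DAN fluorescence.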

[15] = Half life in mouse at 3 mg/kg, iv and 10 mg/kg, po; conditions: in vivo
[16] = target: T4, Nitric oxide synthase 3 (Homo sapiens) (UniProt P29474); test: Inhibition of human eNOS expressed in HEK293 cells assessed as inhibition A23187 induced nitric oxide production at 100 uM incubated for 24 hrs measured after 18 hrs of […] challenge using 2,3-diaminonaphthalene by fluorescence assay; format: cell-based
T4 sequence (whole entry): T2 sequence (P29474 whole entry)

[17] = target: T1, Nitric oxide synthase 1; test: Inhibition of human nNOS expressed in HEK293 cells assessed as inhibition ionomycin induced nitric oxide production at 10 uM incubated for 24 hrs measured after 18 hrs of ionomycin challenge using 2,3-diaminonaphthalene by fluorescence assay; format: cell-based

For Cc1ncsc1-c1nc2ccccc2n1Cc1cc(=O)[nH]c2c(F)c(F)ccc12, the clearance [1] was 12 mL/min/kg, the Vd [2] was 1.2 L/kg and the Cmax [3] was 3800 ng/mL. The AUC [4] was 5670 ng·h/mL, the half-life [5] was 3.1 h and the bioavailability [6] was 39%. It also gave an EC50 [7] of 1800 nM, an EC50 [8] of 1500 nM and an EC50 [9] of 6800 nM. For the same molecule, the t1/2 [10] was 1.63 h, the Ratio EC50 [11] was 3.8 and the Ratio EC50 [12] was 0.8. For the same molecule, the EC50 [13] was 10300 nM, the inhibition in vivo at 30 mg/kg [14] was 30% and the half-life [15] was 2.3 h.

In the case of O=c1cc(Cn2c(-c3ccccn3)nc3ccccc32)c2ccc(F)c(F)c2[nH]1, the EC50 [7] is reported as 18000 nM, the EC50 [8] is reported as greater than 10000 nM and the EC50 [9] is reported as greater than 100000 nM. It also gave a t1/2 [10] of 1.1 h, a Ratio EC50 [11] greater than 6 and a Ratio EC50 [12] greater than 0.5. It also gave an inhibition [16] of less than 50% and an inhibition [17] of less than 50%.

For CN(C)c1ccnc2c1nc(C1CCC1)n2Cc1cc(=O)[nH]c2c(F)c(F)ccc12, the Cmax [3] was 400 ng/mL, the AUC [4] was 700 ng·h/mL and the half-life [5] was 1.4 h. For the same molecule, the EC50 [7] was 170 nM, the EC50 [8] was 1000 nM and the EC50 [9] was greater than 100000 nM. The t1/2 [10] was 0.13 h, the Ratio EC50 [11] was greater than 590 and the Ratio EC50 [12] was 5.9. It also gave an inhibition [16] of less than 50%, an EC50 [13] of 1800 nM and an inhibition in vivo at 30 mg/kg [14] of 30%.
